In publication PMC2233693 (The Journal of General Physiology, 2000):
Where a chain is given by its changes, count along the chain named. Where two headings read alike, the source gives them in different places.

What was measured:
Type in all cases: biochemical
[1] = biological target: T1, wild-type bovine olfactory CNG channel (α3 subunit) (Bos taurus, UniProt Q03041); assay: Blockage of macroscopic current by external Ca2+ or Mg2+, outside-out patches; conditions: for Ki: mean ± SD
T1 sequence (Q03041 1-663): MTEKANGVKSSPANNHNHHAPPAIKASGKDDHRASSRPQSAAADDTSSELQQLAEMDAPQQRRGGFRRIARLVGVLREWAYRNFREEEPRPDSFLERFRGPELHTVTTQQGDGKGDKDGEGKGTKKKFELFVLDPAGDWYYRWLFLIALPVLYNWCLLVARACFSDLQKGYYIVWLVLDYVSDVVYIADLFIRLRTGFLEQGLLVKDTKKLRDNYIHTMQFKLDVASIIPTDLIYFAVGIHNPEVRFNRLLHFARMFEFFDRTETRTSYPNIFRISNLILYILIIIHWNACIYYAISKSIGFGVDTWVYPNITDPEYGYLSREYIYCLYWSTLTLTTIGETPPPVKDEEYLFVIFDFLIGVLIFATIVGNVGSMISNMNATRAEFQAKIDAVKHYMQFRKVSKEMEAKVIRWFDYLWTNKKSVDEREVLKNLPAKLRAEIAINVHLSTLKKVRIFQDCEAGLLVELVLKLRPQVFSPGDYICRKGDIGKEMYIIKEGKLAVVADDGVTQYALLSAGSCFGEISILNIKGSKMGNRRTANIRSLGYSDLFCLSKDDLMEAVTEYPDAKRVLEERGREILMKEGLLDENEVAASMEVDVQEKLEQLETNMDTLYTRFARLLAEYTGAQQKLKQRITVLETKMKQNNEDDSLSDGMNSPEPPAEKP
Outline: (§1)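 Xenopus oocytes injected with wild-type or mutant channel mRNA; outside-out patches with 100 μM cGMP in the pipette. Bath: 110 mM NaCl, 2 mM EDTA, 10 mM HEPES, pH 7.4, plus Ca2+ (NTA-buffered) or Mg2+ (EDTA-buffered); unbuffered above 0.1 mM. Five 1-s ramps (−80 to +80 mV) averaged, leak subtracted. Current normalised to divalent-free current at the same voltage, Hill-fitted per patch; Ki and n given as mean ± SD.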

[2] = biological target: T1, wild-type bovine olfactory CNG channel (α3 subunit); assay: Blockage of macroscopic current by internal Ca2+, inside-out patches; conditions: read-out: K i for internal Ca2+ blockage, +80 mV, 1 mM cGMP, average
[3] = biological target: T2, E340G mutant bovine olfactory CNG channel (Bos taurus, UniProt Q03041, E340G); assay: Blockage of macroscopic current by external Ca2+ or Mg2+, outside-out patches; conditions: for Ki: mean ± SD
T2 sequence (Q03041 1-663 E340G): T1 sequence (Q03041 1-663) with E340G
Outline: as §1

[4] = biological target: T1, wild-type bovine olfactory CNG channel (α3 subunit); assay: Divalent cation permeation, outside-out patches in bi-ionic conditions; conditions: for reversal potential, V rev: internal Na
Outline: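 Outside-out oocyte patches; the pipette held 1 mM cGMP and 110 mM NaCl. External 110 mM NaCl was replaced by 73.3 mM CaCl2 or MgCl2. From a 0 mV holding potential, 150-ms steps were given from −80 to +80 mV in 20-mV increments. I_Ca/I_Na was taken at −80 mV, and reversal potential under bi-ionic conditions (internal Na+, external divalent); mean ± SD.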

[5] = biological target: T1, wild-type bovine olfactory CNG channel (α3 subunit); conditions: cGMP
[6] = biological target: T3, E340N mutant bovine olfactory CNG channel (Bos taurus, UniProt Q03041, E340N); conditions: for P max (+80 mV) / P max (−80 mV): cGMP
T3 sequence (Q03041 1-663 E340N): T1 sequence (Q03041 1-663) with E340N

[7] = 3 μM cGMP, +80 mV, amplitude histogram, Fig. 3
[8] = 100 μM cGMP, +80 mV, amplitude histogram, Fig. 3
[9] = high level of current determined with respect to low level

[Ca+2] [Ca^2+]
n, Hill coefficient of blockage ([1]; external Ca2+, +80 mV): 0.9 ± 0.1
Ki ([1]; external Ca2+, +80 mV): 383 ± 145 µM
n, Hill coefficient of blockage ([1]; external Ca2+, −80 mV): 1.3 ± 0.4
Ki ([1]; external Ca2+, −80 mV): 47 ± 21 µM
Ki [2]: 1000 ± 700 µM
n, Hill coefficient of blockage ([3]; external Ca2+, +80 mV): 0.6 ± 0.2
Ki ([3]; external Ca2+, +80 mV): 26000 ± 9800 µM
n, Hill coefficient of blockage ([3]; external Ca2+, −80 mV): 0.4 ± 0.1
Ki ([3]; external Ca2+, −80 mV): 6300 ± 2500 µM
reversal potential, V rev ([4]; external Ca2+): 25 ± 6 mV
I Ca/I Na ([4]; −80 mV, external 73.3 mM CaCl2 vs 110 mM NaCl): 0.049 ± 0.004

Nc1nc2c(ncn2[C@@H]2O[C@@H]3COP(=O)(O)O[C@H]3[C@H]2O)c(=O)[nH]1 [cGMP]
P max (+80 mV) [5]: 0.993 ± 0.004
P max (−80 mV) [5]: 0.996 ± 0.001
L, equilibrium gating constant ([5]; allosteric model fit, mean ± SD): 334 ± 82
P closed [6, 7]: 0.765
P o,high [6, 7]: 0.015
P closed [6, 8]: 0.01
P o,high [6, 8]: 0.065
P o,low [6, 8]: 0.925
P max (+80 mV) [6, 9]: 0.10 ± 0.07
P max (−80 mV) [6, 9]: 0.04 ± 0.01
P max (+80 mV) ([6]; low level of current): 0.87 ± 0.02
P max (−80 mV) ([6]; low level of current): 0.96 ± 0.01

[Mg+2] [Mg^2+]
n, Hill coefficient of blockage ([1]; external Mg2+, +80 mV): 1.0 ± 0.1
Ki ([1]; external Mg2+, +80 mV): 920 ± 640 µM
n, Hill coefficient of blockage ([1]; external Mg2+, −80 mV): 1.2 ± 0.2
Ki ([1]; external Mg2+, −80 mV): 70 ± 34 µM
n, Hill coefficient of blockage ([3]; external Mg2+, +80 mV): 0.8 ± 0.2
Ki ([3]; external Mg2+, +80 mV): 9500 ± 3900 µM
n, Hill coefficient of blockage ([3]; external Mg2+, −80 mV): 0.7 ± 0.1
Ki ([3]; external Mg2+, −80 mV): 1100 ± 300 µM
reversal potential, V rev ([4]; external Mg2+): 45 ± 7 mV
